The array DNA melting data of Ke et al. (doi:10.1101/2024.01.08.574731)

What was measured:
[1] = folding enthalpy; higher = less favourable; fluorescence melt of hairpins on a sequencing array, two-state fit; details: sodium 0.088 M
How it was run: (§1)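 With Cy3 and quencher oligos annealed, library hairpins on a sequenced MiSeq flow cell were imaged for Cy3 fluorescence in 50 mM Na-HEPES pH 8.0, 25 mM NaCl, in 2.5 °C steps up to 60 °C. Melting temperature and folding enthalpy were derived from bootstrapped two-state fits of signals normalised to pre-quench Cy3 and to control constructs. Four replicates were combined by inverse variance, with fitted temperatures raised by 9.35 °C to match UV melts.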

[2] = melting temperature; fluorescence melt of hairpins on a sequencing array, two-state fit, raised by 9.35 °C to match UV melts; details: sodium 0.088 M
How it was run: as §1

| Sequence | folding enthalpy [1] [kcal/mol] | Tm [2] [°C] |
| --- | --- | --- |
| GTCGTACGAAAGTAGAC (((.(((....)))))) | -32.4 | 52 |
| GGCCCAACGAAAGTTGCC (((..(((....)))))) | -13.9 | 32.5 |
| GCGGTGCGAAAGCCCAGC ((.(.((....)).).)) | -21.6 | 54.2 |
| GGTTTCGGAAACAAAACC (((((.(....).))))) | -22.7 | 36.6 |
| GTGTCCGGAAACGGACGC (.(((((....))))).) | -14.6 | 62.5 |
| GCTTTGCGAAAGCACTGC ((..(((....)))..)) | -17.5 | 43 |
| GGTGTTGGAAACAGCACC ((((.((....)).)))) | -37.1 | 51.8 |
| GGGAGTACGAAAGTACCC (((..(((....)))))) | -13.1 | 51.3 |
| GATCTAATCGTAGATC ((((((....)))))) | -13.7 | 36.1 |
| GGTAGTGGAAACACCACC (((.(((....))).))) | -20.8 | 40 |
| GTGCCTGGAAACAGACAC (((.(((....))).))) | -28.6 | 46.9 |
| GCCCCCGGAAACGGGGAC (.(((((....))))).) | -11.4 | 53.2 |
| CGCGGAAGCCTCCGCG ((((((....)))))) | -31.3 | 68.6 |
| GACAGGCGAAAGCCCGTC (((.(((....))).))) | -22.3 | 52.9 |
| GTCGACGAAAGTCACGAC ((((((....)))..))) | -18.6 | 45.4 |
| GCGTAATCGAAAGATCGC (((..(((....)))))) | -25.1 | 45.6 |
| GTGGTATCGAAAGATCAC (((..(((....)))))) | -23.8 | 33.3 |
| GCCTGTGGAAACATGGGC (((..((....))..))) | -29.4 | 47.4 |
| GCGCCCGAAAGGGTTCGC ((((((....)))..))) | -17.7 | 54.6 |
| GGTCACGAAAGTGTTACC ((((((....)))..))) | -17.1 | 38.2 |
| GCCAAGCGAAAGCTTCGC ((.((((....)))).)) | -16.8 | 50.4 |
| GCCCGTCGAAAGACGGC (((.(((....)))))) | -10.7 | 63.6 |
| GACCGAGGAAACTTGGTC ((((.((....)).)))) | -32.5 | 50.1 |

| Sequence | folding enthalpy [1] [kcal/mol] | Tm [2] [°C] |
| --- | --- | --- |
| GCACTCGAAAGAGACTGC ((((((....)))..))) | -17 | 34.6 |
| GACGAAGGAAACTTCGCC (.(((((....))))).) | -16.8 | 43.7 |
| CGAACCGGAAACGGTCG (((.(((....)))))) | -23 | 51.4 |
| GTCATCGCGAAAGCGGAC (((..(((....)))))) | -11.1 | 39.9 |
| GCACTCACGAAAGTGTGC (((..(((....)))))) | -23 | 48.7 |
| GTGCCAGGAAACTAGCAC ((((.((....)).)))) | -28.2 | 43.2 |
| GATCAAGTGCTTGATC ((((((....)))))) | -41.2 | 47.2 |
| GAGCCTGGAAACAGACTC (((.(((....))).))) | -31.9 | 43.6 |
| GATCGTCTGAACGATC ((((((....)))))) | -39.6 | 55.6 |
| GGGTTTGGAAACGAATCC ((.((.(....).)).)) | -25.1 | 34.6 |
| GAGGCGGCGAAAGCCCTC (((..(((....)))))) | -11 | 43.1 |
| GTAGGTGGAAACATCTGC (.((.((....)).)).) | -18.4 | 30 |
| GCTTGGCGAAAGCTACGC ((.(.((....)).).)) | -14.8 | 43.3 |
| GGACCTGGAAACGGGTCC (((((.(....).))))) | -45 | 58.3 |
| GGGATGGGAAACCATCTC (.(((((....))))).) | -24.5 | 49.9 |
| GTTTGCTCGAAAGAGAAC (((..(((....)))))) | -14.7 | 27 |
| GGACTGAAAAGTCC (((((....))))) | -25.9 | 59.9 |
| CGCGTGCGGAAACGCGCG (((..(((....)))))) | -12.4 | 66.1 |
| GCGCTTGGAAACAAGTGC ((.((((....)))).)) | -50.5 | 56.9 |
| GGTGGCGAAAGCCGAACC ((((((....)))..))) | -14.9 | 45.3 |
| GGTTACGAAAGTAGTACC ((((((....)))..))) | -14.8 | 34.8 |
| GATCGGTTACCCGATC ((((((....)))))) | -41.4 | 57.3 |
| GCCAGTCCGAAAGGAGGC (((..(((....)))))) | -22.1 | 44.4 |
